# Screens from PubChem.
# The full list was thinned out, with hits kept by preference.
# T cruzi growth-1: blocks T. cruzi growth in NIH3T3 culture; T. cruzi beta-gal in NIH3T3, GalScreen luminescence, 90 h; inhibition, % at 8.34 µM; hit rate 5.9% among 77,000;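 active = mean inhibition above about 93%, with at least 55% of replicates each passing it, limit read from the data, passing the limit was not always enough; inconclusive = only one of those two conditions holds; inactive = neither condition holds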
# GASC1 inh: KDM4C (human) demethylase inhibition; inhibition, % at 12.5 µM; GST-KDM4C 2-372, H3K9me3 peptide, LANCE TR-FRET; hit rate 0.15% among 96,000;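 active = mean replicate inhibition above about 25%, with at least 55% of replicates also reaching it, limit read from the data, passing the limit was not always enough; inconclusive = only one of those two conditions met; inactive = neither condition met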
#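 System: N-terminal GST-fused human GASC-1 (KDM4C) fragment, residues 2-372; amount: enzyme final amount 10 nM; incubation: reaction 30 min RT, detection step 1 h RT; medium: HEPES buffer, pH 7.5, plus ascorbate; technique: LANCE TR-FRET, Eu antibody, ULight-streptavidin, EDTA, ex 340 nm, em 618/671 nm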
# IDH1 mut inh: IDH1 R132H (human) inhibition; IDH1 R132H reductase, diaphorase/resazurin fluorescence, 60 min; inhibition, % at 10 µM; hit rate 0.18% among 70,000; AID 624101; in the data active = inhibition above about 34%; inconclusive = no clear call, values can overlap the other calls; inactive = below about 11%
# Target sequence (O75874 whole entry R132H): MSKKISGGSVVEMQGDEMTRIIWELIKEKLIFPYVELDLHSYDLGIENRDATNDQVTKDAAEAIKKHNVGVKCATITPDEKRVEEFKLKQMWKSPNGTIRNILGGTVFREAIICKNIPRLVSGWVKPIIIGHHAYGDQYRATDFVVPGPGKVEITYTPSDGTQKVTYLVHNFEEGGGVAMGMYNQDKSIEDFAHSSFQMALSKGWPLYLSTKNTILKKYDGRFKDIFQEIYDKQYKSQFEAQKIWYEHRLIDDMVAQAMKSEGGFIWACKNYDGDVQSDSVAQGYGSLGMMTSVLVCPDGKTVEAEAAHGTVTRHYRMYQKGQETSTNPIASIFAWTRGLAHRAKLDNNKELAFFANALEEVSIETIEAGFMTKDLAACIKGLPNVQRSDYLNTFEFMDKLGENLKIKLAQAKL
# T cruzi growth-2: blocks T. cruzi growth in NIH3T3 host cells | shares compounds with T cruzi growth-1 | T. cruzi beta-gal in NIH3T3, GalScreen luminescence, 90 h | inhibition, % at 8.35 µM | hit rate 72% among 5,600 | AID 651739;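 active = mean replicate inhibition above about 95% and at least 55% of replicates individually reaching it, limit read from the data; inconclusive = only one of the two criteria is met; inactive = neither criterion is met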
# T cruzi growth-3: blocks T. cruzi growth in NIH3T3 host cells. shares compounds with T cruzi growth-1. T. cruzi beta-gal in NIH3T3, GalScreen luminescence, 90 h. inhibition, % at 2.09 µM. hit rate 21% among 5,600;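 active = mean inhibition above about 95%, with at least 55% of replicates also reaching it, limit read from the data; inconclusive = meets just one of the two conditions; inactive = meets neither condition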
# NIH3T3 tox: cytotoxicity in mouse NIH/3T3 fibroblasts; hit rate 14% among 5,600; NIH/3T3 viability, CellTiter-Glo ATP luminescence, 90 h; AID 651742; cytotoxicity (signal decrease), % at 8.35 µM; shares compounds with T cruzi growth-1;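 active = mean signal decrease across replicates above about 35% based on untreated-well scatter, with enough replicates individually passing, limit read from the data; inconclusive = no rule stated though some were filed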
# 3T3 cytotox 2: NIH/3T3 (mouse) viability loss; shares compounds with T cruzi growth-1; NIH/3T3 viability, CellTiter-Glo ATP luminescence, 90 h; inhibition, % at 24.9 µM; hit rate 56% among 5,600; AID 651744;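 active = mean loss of cell viability signal at or above a set limit, and enough replicates individually reaching it; inconclusive = meets only the mean limit or only the replicate share; inactive = meets neither condition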
# Hits are given with their value; n = inactive; u = inconclusive; x = no result given.
SMILES,T cruzi growth-1,GASC1 inh,IDH1 mut inh,T cruzi growth-2,T cruzi growth-3,NIH3T3 tox,3T3 cytotox 2
C[C@H](O)C#Cc1ccc([C@@H]2[C@@H](CO)N3CCCCN(S(=O)(=O)c4ccccc4)C[C@H]23)cc1,111,n,x,n,n,n,n
COc1ccc(NC(=O)Nc2ccc3c(c2)CC(=O)N([C@H](C)CO)C[C@H](C)[C@@H](CN(C)C(=O)Nc2ccccc2)O3)cc1,x,n,n,x,x,x,x
CN1c2ccc(C3=CCCCC3)cc2[C@@H]2[C@@H](CCN2C(=O)C2CCOCC2)[C@H]1CO,105,n,x,102,n,n,n
Cc1ccccc1S(=O)(=O)N1CC[C@@H]2[C@H]1c1cc(-c3ccc(F)cc3)ccc1N(C)[C@H]2CO,n,n,x,x,x,x,x
COc1ccc(-n2c(C)nnc2SCC(=O)Nc2ccc(F)c(Cl)c2)cc1,x,x,n,x,x,x,x
COc1cc(C(=O)NCc2cccnc2)c([N+](=O)[O-])cc1OC,x,x,n,x,x,x,x
CCN1/C(=C2\C(=O)N=C(C)N2c2ccccc2)C=Cc2ccc(C)cc21,x,x,n,x,x,x,x
Cc1cccc(-n2c(SCC(=O)c3ccccc3)nnc2-c2cccs2)c1C,x,x,n,x,x,x,x
COc1ccc(OC)c(NC(=O)c2c(NC(=O)c3ccccc3)sc3c2CCC(C)C3)c1 (stereo unspecified),x,x,n,x,x,x,x
C[C@@H]1CN([C@@H](C)CO)C(=O)c2cc(NC(=O)NC3CCCCC3)ccc2O[C@@H](C)CCCCO[C@H]1CN(C)C(=O)Nc1cccc2ccccc12,n,n,x,x,x,x,x
CC(C)(C)c1ccc(C(=O)Nc2cccc(NC(=O)COc3ccccc3Cl)c2)cc1,x,x,n,x,x,x,x
C[C@H]1CCCCO[C@@H](CN(C)Cc2ccc(C(F)(F)F)cc2)[C@@H](C)CN([C@@H](C)CO)C(=O)c2cc(NS(=O)(=O)c3ccc(Cl)cc3)ccc2O1,n,n,n,x,x,x,x
O=C(C[C@@H]1CC[C@H]2[C@@H](COC[C@H](O)CN2Cc2ccc3c(c2)OCO3)O1)Nc1ccc(-c2ccccc2)cc1,u,n,x,103,n,n,92
CCC(=O)N1CCCCN2[C@H](CO)[C@@H](c3ccc(C#Cc4ccccc4)cc3)[C@H]2C1,n,n,x,x,x,x,x
CCOc1ccc(Oc2nc(N3CCOCC3)nc(N3CCOCC3)n2)nn1,x,x,n,x,x,x,x
CCOC(=O)c1c(NC(=O)CN2C(=O)COc3ccc(Cl)cc32)sc2c1CCCC2,x,x,n,x,x,x,x
CCC(=O)Nc1ccc2c(c1)OC[C@@H](C)N(CCc1ccccc1)C[C@H](C)[C@H](OC)CN(C)C2=O,x,n,x,x,x,x,x
Cc1ccc(S(=O)(=O)N(C)C[C@@H]2OCCCC[C@@H](C)Oc3ccc(NC(=O)C4CCCCC4)cc3C(=O)N([C@@H](C)CO)C[C@H]2C)cc1,n,n,x,x,x,x,x
C[C@H](CO)N1C[C@H](C)[C@H](CN(C)Cc2ccc(C(F)(F)F)cc2)Oc2ccc(NC(=O)C3CC3)cc2CC1=O,n,n,n,x,x,x,x
N#C[C@H]1[C@@H](c2ccc(-c3ccccc3F)cc2)[C@@H](CO)N1C(=O)C1CC1,104,n,n,107,n,n,u
COc1ccc2c3c(n(C)c2c1)[C@H](CO)N(C(=O)CN1CCOCC1)CC31CN(C(=O)CC2CC2)C1,x,n,x,x,x,x,x
COc1cccc(-c2cc(C(=O)Nc3ccc(S(=O)(=O)NC(C)=O)cc3)c3ccccc3n2)c1,x,x,n,x,x,x,x
CO[C@H](CN(C)S(=O)(=O)c1ccc(Cl)cc1)[C@H](C)CN(Cc1ccccc1Cl)[C@H](C)CO,105.6,n,n,111.2,n,n,106.6
CCCNC(=O)N[C@@H]1C=C[C@@H](CC(=O)NCCc2ccccc2)O[C@@H]1CO,n,n,n,x,x,x,x
COCC#Cc1ccc2c(c1)O[C@@H](CN(C)CC1CCCC1)[C@H](C)CN([C@@H](C)CO)S2(=O)=O,106.3,n,n,95.8,n,n,104.3
SMILES,T cruzi growth-1,GASC1 inh,IDH1 mut inh,T cruzi growth-2,T cruzi growth-3,NIH3T3 tox,3T3 cytotox 2
C[C@@H]1CCCCO[C@@H](CN(C)S(=O)(=O)c2ccc(Cl)cc2)[C@@H](C)CN([C@H](C)CO)C(=O)c2cc(N(C)C)ccc2O1,n,n,x,x,x,x,x
CCc1csc(N2[C@H](C#N)[C@@H](c3ccc(-c4cccc(F)c4)cc3)[C@H]2CO)n1,100,n,x,108,n,n,31
COc1ccc(-c2cc3ccccc3oc2=O)cc1NC(=O)COc1ccc(C(C)(C)C)cc1,x,x,n,x,x,x,x
C[C@H](CO)N1C[C@H](C)[C@@H](CN(C)C)Oc2ncc(C#Cc3ccccc3F)cc2C1=O,n,n,n,x,x,x,x
C[C@H]1CN([C@@H](C)CO)S(=O)(=O)c2ccc(C#Cc3ccccc3)cc2O[C@H]1CN(C)C(=O)Nc1ccc2c(c1)OCO2,132,n,n,99,n,n,n
O=S(=O)(Cc1ccccc1)N1CCCCN2[C@H](CO)[C@H](c3ccc(-c4ccccc4)cc3)[C@@H]2C1,104.2,n,x,108.4,n,n,84.0
C[C@H](O)C#Cc1ccc([C@H]2[C@@H](CO)N3CCCCN(S(=O)(=O)c4ccccc4)C[C@@H]23)cc1,n,n,x,x,x,x,x
COc1ccc(-c2nnc(SCC(=O)Nc3cccc(F)c3)n2C)cc1,x,x,n,x,x,x,x
COc1ccccc1S(=O)(=O)N(C)C[C@H]1Oc2cc(/C=C/c3ccccc3)ccc2S(=O)(=O)N([C@@H](C)CO)C[C@@H]1C,128,n,n,100,101,u,39
C/C=C/c1ccc2c(c1)O[C@@H](CN(C)Cc1cccnc1)[C@H](C)CN([C@@H](C)CO)S2(=O)=O,105.7,n,n,101.0,n,38.2,69.6
COc1ccccc1CNC(=O)C[C@@H]1CC[C@@H]2[C@H](COC[C@@H](O)CN2Cc2cccc(-c3ccncc3)c2)O1,n,n,x,x,x,x,x
C[C@@H]1CN([C@H](C)CO)C(=O)c2cc(C#CCN(C)C)cnc2O[C@@H]1CN(C)Cc1ccccc1,n,x,n,x,x,x,x
O=C(NCCCN1CCCC1=O)c1cc(-c2ccccn2)nc2ccc(Br)cc12,x,x,n,x,x,x,x
COc1cc(Cc2nccc3cc(OC)c(OC)cc23)c(NC(=O)c2cccs2)cc1OC,x,x,n,x,x,x,x
C[C@@H](O)C#Cc1ccc([C@H]2[C@@H](CO)N3CCCCN(S(=O)(=O)Cc4ccccc4)C[C@H]23)cc1,n,n,x,x,x,x,x
Cc1ccc(F)c(NC(=O)CSc2nnc(-c3ccccc3)n2C)c1,x,x,n,x,x,x,x
CCC(=O)N(C)C[C@@H]1Oc2cc(C#CCC3CCCC3)ccc2S(=O)(=O)N([C@@H](C)CO)C[C@@H]1C,97.3,n,n,u,n,n,104.3
